Here are results for three compounds from ChEMBL document CHEMBL1129543, “Synthesis and evaluation of N-(phenylacetyl)trifluoromethanesulfonamides as anticonvulsant agents” (J Med Chem, 1996).

Assay [1] has as its system Mus musculus. Kind of assay: Anti-seizure activity was evaluated by Neurologic toxicity (rotarod test) at dose 600 mg/kg after 0.5 hours; + denotes neurotoxicity. In kind it is functional, organism-based. Set-up: dose 600 mg/kg. The method in brief: (§1)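 Phase I neurotoxicity in mice by rotorod ataxia test. Compound given ip at 30, 100, 300 or 600 mg/kg in 30% PEG 400, read 0.5 h and 4 h after. Scored ++++ to + for toxicity at 30 to 600 mg/kg; - means no toxicity.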
Background: Falling from the rotarod earlier than controls is read as motor impairment.

Assay [2] relates to Mus musculus. Kind of assay: Median toxic dose was evaluated by […] through intraperitoneal administration. Format: functional.
The test system of assay [3] is Mus musculus. The assay is described as follows: Anti-seizure activity was evaluated by Subcutaneous pentylenetetrazole seizure test at dose 300 mg/kg after 4.0 hours; ++ denotes antiseizure activity. In kind it is functional, organism-based. Further details: dose 300 mg/kg. The method in brief: (§2)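 Phase I screen in mice: ip dosing at 30, 100, 300 and 600 mg/kg in 30% PEG 400, read 0.5 h and 4 h after. Pentylenetetrazol given sc at CD97 (85 mg/kg). Protection means no clonic spasm of at least 5 s over 30 min. Scored ++++ to + for 30 to 600 mg/kg.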

Assay [4] is filed under the species Mus musculus. Kind of assay: Time to peak toxicity was evaluated by Maximal electroshock seizure test in hours. Format: functional.
Assay [5] is filed under the species Rattus norvegicus. Kind of assay: Protective index (TD50/ED50) was determined against scMet induced seizure in rat. In kind it is functional. In outline: (§3)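 Oral dosing in 30% PEG 400: phase IV in mice (0.01 mL/g), phase VI in Sprague-Dawley rats (0.004 mL/g). ED50/TD50 found as in phase II, at the stated time of peak effect. MES current 50 mA in mice, 150 mA in rats. Toxicity by rotorod in mice; positional sense, gait and stance in rats. PI = TD50/ED50.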

The subject of assay [6] is Mus musculus. Kind of assay: Median effective dose was evaluated by Maximal electroshock seizure test through intraperitoneal administration. In kind it is functional. As to conditions: ip. The method in brief:
(§4)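 Phase II in mice, ip dosing in 30% PEG 400. Groups of 6-12 mice per dose until at least three points fall in 10-90% protection. […] MES: 50 mA, 0.2 s corneal. scMet: pentylenetetrazol 85 mg/kg sc.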
In general terms: In the maximal electroshock model the usual endpoint is tonic extension of the hind limbs.

The subject of assay [7] is Mus musculus. Kind of assay: Anti-seizure activity was evaluated by Subcutaneous pentylenetetrazole seizure test at dose 300 mg/kg after 0.5 hours; ++ denotes antiseizure activity. Further details: dose 300 mg/kg. Format: functional, organism-based. In outline:
as §2

Assay [8] deals with Mus musculus. Kind of assay: Anti-seizure activity was evaluated by Maximal electroshock seizure (MES) test at dose 100 mg/kg after 0.5 hours; +++ denotes antiseizure activity. In kind it is functional, organism-based. Further details: dose 100 mg/kg. In outline:
(§5)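 Phase I screen in mice: ip injection at 30, 100, 300 and 600 mg/kg in 30% PEG 400 (0.01 mL/g). Test run 0.5 h and 4 h after dosing. 60-Hz AC, 50 mA, via corneal electrodes for 0.2 s. Protection means abolition of hind-leg tonic extension. Scored ++++ to + for activity at 30 to 600 mg/kg.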

For assay [9], the species on record is Rattus norvegicus. The assay is described as follows: Protective index (TD50/ED50) was determined against MES induced seizure in rat. In kind it is functional. The method in brief: as §3
Assay [10] concerns Mus musculus. Kind of assay: Median effective dose was evaluated by subcutaneous pentylenetetrazole seizure test through intraperitoneal administration. Format: functional. The method in brief:
as §4

The test system of assay [11] is Mus musculus. The assay is described as follows: Anti-seizure activity was evaluated by Maximal electroshock seizure (MES) test at dose 100 mg/kg after 4.0 hours; +++ denotes antiseizure activity. Further details: dose 100 mg/kg. Format: functional, organism-based. The method in brief: as §5
For assay [12], the species on record is Mus musculus. The assay is described as follows: Time to peak activity was evaluated by Maximal electroshock seizure test in hours. In kind it is functional.
Assay [13] concerns Mus musculus. Kind of assay: Anti-seizure activity was evaluated by Neurologic toxicity (rotarod test) at dose 600 mg/kg after 4.0 hours; + denotes neurotoxicity. Format: functional, organism-based. Further details: dose 600 mg/kg. The method in brief:
as §1

The test system of assay [14] is Mus musculus. The assay is described as follows: Anti-seizure activity was evaluated by Subcutaneous pentylenetetrazole seizure test at dose 100 mg/kg after 0.5 hours; +++ denotes antiseizure activity. In kind it is functional, organism-based. Set-up: dose 100 mg/kg. In outline: as §2
Assay [15] deals with Mus musculus. The assay is described as follows: Anti-seizure activity was evaluated by Neurologic toxicity (rotarod test) at dose 300 mg/kg after 0.5 hours; ++ denotes antiseizure activity. In kind it is functional, organism-based. Further details: dose 300 mg/kg. The method in brief: as §1

On to `COc1cccc(CC(=O)NS(=O)(=O)C(F)(F)F)c1`, for which the Activity result in the assay with Mus musculus [1], with Mus musculus [3], with Mus musculus [7], with Mus musculus [8], in the assay with Mus musculus [11] and with Mus musculus [13] was “Antiseizure activity” throughout. In the assay on Mus musculus [2], this compound showed a TD50 of 325 mg/kg. For the same compound, the TPE in the assay filed under Mus musculus [4] and in the assay filed under Mus musculus [12] was 2 throughout. The PI in the assay filed under Rattus norvegicus [5] is given as 4.2; in the assay listed under Rattus norvegicus [9] it was 17. Besides, the ED50 with Mus musculus [6] stood at 19 mg/kg; with Mus musculus [10], 77 mg/kg.
For `O=C(Cc1cccc(Cl)c1)NS(=O)(=O)C(F)(F)F`, the TD50 in the assay on Mus musculus [2] was determined as 249 mg/kg. Also, the Activity entry with Mus musculus [14], with Mus musculus [3], in the assay with Mus musculus [8], in the assay on Mus musculus [15] and in the assay on Mus musculus [13] was “Antiseizure activity” each time. The TPE is 0.5 in the assay listed under Mus musculus [4] and 2 in the assay filed under Mus musculus [12]. In addition, the results for the PI in the assay filed under Rattus norvegicus [5] and in the assay listed under Rattus norvegicus [9] were 7.2 and 37, respectively. Further, the ED50 in the assay with Mus musculus [6] stood at 6.8 mg/kg; in the assay with Mus musculus [10] it was 35 mg/kg.
Compound `O=C(Cc1ccc([N+](=O)[O-])cc1)NS(=O)(=O)C(F)(F)F` had a TD50 in the assay on Mus musculus [2] of 482 mg/kg. Moreover, the figures for the TPE in the assay filed under Mus musculus [4] and in the assay filed under Mus musculus [12] were 6 and 4, respectively. Besides, the PI came out at 24 in the assay listed under Rattus norvegicus [5] and 39 in the assay listed under Rattus norvegicus [9]. The ED50 is 12 mg/kg with Mus musculus [6] and 20 mg/kg in the assay on Mus musculus [10]. Further, the Activity result with Mus musculus [7], in the assay on Mus musculus [8], in the assay with Mus musculus [15] and in the assay on Mus musculus [13] was “Antiseizure activity” in each case.

Usually TD50 stands for the 50% point of the dose-response relation for the toxic effect studied. Lower therefore signals greater toxicity. As usually defined, the ED50 is the midpoint of the dose-response relation. A higher ED50 goes with weaker potency.
